Shown are actives, neighbours in structure and some others; about 1.9% of the full set was active somewhere.
STEP block: STEP (human) phosphatase inhibition. recombinant STEP, OMFP fluorogenic substrate, fluorescence. hit rate 0.25% among 360,000. P54829. inhibition, % at 20 µM;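 active = inhibition at 20 µM, scaled per plate between control wells, above about 37%, limit read from the data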;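 also: 0% = DMSO with enzyme and substrate and 100% = substrate only without enzyme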
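Measure: Control-normalized % inhibition with plate pattern correction | Test system: STEP phosphatase, cell-free reaction | Medium: pH 6.0 Bis-Tris with DTT and Tween 20 | Technique: Fluorescence, 480/540 nm | Times: Reaction 20 min, ambient temperature | Doses: Single compound dose of 20 µM, 1% DMSO final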
CSN inh: inhibitors of human CSN-mediated cullin deneddylation. Q92905. hit rate 0.38% among 360,000. Purified CSN, SCF-Nedd8-OG deneddylation, fluorescence polarization. inhibition, % at 12.5 µM. AID 651999;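 active = pattern-corrected inhibition above about 35%, with an unprinted fluorescence ratio check between 0.5 and 1.5, limit read from the data, passing the limit was not always enough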;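 also: 0% = enzyme with substrate and 100% = substrate without enzyme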
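Material: human Csn5 produced in HEK293T cells; Input: enzyme 0.24 nM; Reagent: SCFSkp2-Nedd8OG substrate at 10 nM final; Dosing: 12.5 µM compound; Incubation: 90 min reaction at room temperature; Detection: fluorescence polarization of the substrate; Evaluation: % inhibition of substrate cleavage by Csn5; Control set: substrate-only high control, full reaction low control.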
SUMO1 PPI mod: modulators of human SUMO1-mediated protein-protein interactions; P63165; SUMO1 binding to a labelled peptide, TR-FRET, 1 h; inhibition, % at 20 µM; hit rate 0.33% among 360,000; in the data active = inhibition above about 37%
Target sequence (P63165 whole entry, looked up): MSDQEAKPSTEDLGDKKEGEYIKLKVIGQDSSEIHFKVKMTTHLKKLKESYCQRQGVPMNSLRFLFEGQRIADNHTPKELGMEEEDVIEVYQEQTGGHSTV
DNMT1 block: DNMT1 (human) enzyme inhibition | P26358 | DNMT1 molecular beacon, Hinp1I cleavage, fluorescence | inhibition (reported as % activation of signal), % at 10 µM | hit rate 0.83% among 360,000
Scp1 inh: blocks human Scp-1 phosphatase activity; Recombinant Scp1, phosphopeptide, malachite green phosphate absorbance; inhibition, % at 20 µM; hit rate 0.88% among 340,000;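 active = inhibition above about 50% at 20 µM, limit read from the data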;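 also: plate controls were DMSO wells with enzyme for no effect and wells lacking enzyme for full effect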
Target sequence (Q9GZU7 76-261 limits assumed): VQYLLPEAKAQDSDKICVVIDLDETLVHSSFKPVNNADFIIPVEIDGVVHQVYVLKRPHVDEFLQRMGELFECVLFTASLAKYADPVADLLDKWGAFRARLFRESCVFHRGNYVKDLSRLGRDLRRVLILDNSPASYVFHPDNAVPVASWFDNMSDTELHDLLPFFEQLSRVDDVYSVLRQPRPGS
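Test system – truncated SCP-1 phosphatase (76-261aa) · Reagent – Phosphorylated 17-residue peptide substrate · Incubation – 45 min room-temperature reaction, 5 min colour, 30 min stabiliser · Detection – colorimetric phosphate reagent with accelerator and stabiliser, absorbance at 630 nm · Measure – % inhibition at 20 µM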
LMPTP inh: LMPTP (human) inhibition; P24666; recombinant LMPTP-A, OMFP fluorogenic substrate, fluorescence intensity; hit rate 0.22% among 360,000; inhibition, % at 20 µM;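 active = compounds that cut the enzyme signal by at least half of the control window in the single-dose screen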;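 also: plate controls were DMSO wells with enzyme plus substrate for no effect and substrate without enzyme for full effect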
Target sequence (P24666 whole entry, looked up): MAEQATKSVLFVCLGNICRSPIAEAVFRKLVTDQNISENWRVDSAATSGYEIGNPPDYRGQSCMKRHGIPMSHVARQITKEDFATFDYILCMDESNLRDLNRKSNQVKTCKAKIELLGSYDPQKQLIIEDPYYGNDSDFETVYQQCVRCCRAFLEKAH
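Assay system: LMPTP-A enzyme. Input: 0.625 nM LMPTP-A final. Probe or stimulus: 400 µM OMFP. Compound dosing: single 20 µM dose. Schedule: 50 min dark incubation at room temperature. Detection: fluorescence intensity of OMFP turnover product. Read-out: percent inhibition versus substrate-only and uninhibited controls. Benchmarks: no-enzyme low control, uninhibited high control.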
Beacon interf DR: shows spectral interference in the DNMT1 beacon assay. shares compounds with DNMT1 block. molecular beacon fluorescence, spectral interference counter-screen. IC50, µM. 200 tested, under 10 active. AID 602382; call rule not given here
DNMT1 inh conf: confirmation of human DNMT1 inhibitors | shares compounds with DNMT1 block | DNMT1 molecular beacon HinP1I cleavage, fluorescence | inhibition, % at 10 µM | hit rate 8% among 2,300;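 active = average inhibition of at least 30% in the single-concentration confirmation test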
Beacon interf: counter-screen for DNMT1 inhibitors: spectral interference; shares compounds with DNMT1 block; activation (fluorescence interference), % at 10 µM; hit rate 1% among 2,300; DNMT1 molecular beacon spectral interference counterscreen, fluorescence 485/520;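 active = activation of at least 30% at 10 µM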;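 also: DNMT1 catalytic domain with a HinP1I cleavage step and a FAM/dabcyl DNA beacon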
STEP conf: confirmation of human STEP phosphatase inhibitors; shares compounds with STEP block; recombinant STEP, OMFP fluorogenic substrate, fluorescence; inhibition, % at 20 µM; hit rate 32% among 520; AID 623866; call rule not given here;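 also: 0% = enzyme with substrate plus DMSO and 100% = substrate without enzyme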
CSN deneddyl val: Csn5 (human) deneddylation inhibition, single-concentration validation; hit rate 62% among 540; Csn5 deneddylation of SCF-Nedd8OG, fluorescence polarization, 90 min; inhibition, % at 16.6 µM; shares compounds with CSN inh;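 also: 0% = DMSO with enzyme and 100% = no enzyme wells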
MMP-2 counter: MMP-2 (human) inhibition, counter-screen for CSN hits; shares compounds with CSN inh; recombinant MMP-2, FRET substrate fluorescence, 60 min; inhibition, % at 16.6 µM; hit rate 33% among 540; AID 720655;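 active = corrected plate-normalized z-score of 5 or more, or -5 or less, or inhibition of 15% or more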;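 also: plate controls were DMSO wells with enzyme for no effect and buffer wells lacking MMP-2 for full effect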
Thrombin cntr: blocks bovine thrombin in a CSN deneddylation counter-screen; hit rate 49% among 540; bovine thrombin cleavage of Ub4-pepOG, fluorescence polarization; AID 720656; shares compounds with CSN inh; inhibition, % at 16.6 µM;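 active = inhibition at or above a set limit, with a fluorescence interference ratio between 0.5 and a set maximum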
* hit, by the source's call. Rule as the data show it, unless noted: active = inhibition above about 50%; inactive = the rest.

Results for C[C@H](NC(=O)c1ncn2c1c(=O)[nH]c1ccc(Br)cc12)c1ccccc1 ?
STEP block: 54*; CSN inh: 34; SUMO1 PPI mod: -26; DNMT1 block: 90*; LMPTP inh: 56*; DNMT1 inh conf: 2; Beacon interf: -2; STEP conf: 0

How did CN(C(=S)NC(=O)c1ccc(F)cc1)C1CCCCC1 do in these assays?
STEP block: 3; CSN inh: 3; SUMO1 PPI mod: 9; DNMT1 block: 2; Scp1 inh: 10; LMPTP inh: 0

How did COC(=O)c1ccc(NC(=O)CCN2CCOCC2)cc1 do in these assays?
STEP block: 1; CSN inh: 0; SUMO1 PPI mod: -4; DNMT1 block: 92*; Scp1 inh: -1; LMPTP inh: -1; DNMT1 inh conf: 2; Beacon interf: 3

What do the screens show for `CC(Sc1nc2ccc(C(=O)c3ccccc3)cc2[nH]1)C(=O)O` (stereo not drawn)?
STEP block: -4; CSN inh: 0; SUMO1 PPI mod: 7; DNMT1 block: 81*; Scp1 inh: -2; LMPTP inh: -1; DNMT1 inh conf: -1; Beacon interf: 1

Results for CCOc1ccc(C=NNc2ccc(S(=O)(=O)Nc3ccccc3C(=O)O)cc2[N+](=O)[O-])cc1 ?
STEP block: 36; CSN inh: -4; SUMO1 PPI mod: 110*; DNMT1 block: 85*; Scp1 inh: 45; LMPTP inh: 97*; Beacon interf DR: >99; DNMT1 inh conf: 102*; Beacon interf: -8

What do the screens show for `O=C(C1=C(O)C(=O)N(c2nc3ccc(Cl)cc3s2)C1c1ccco1)c1ccco1` (stereo not drawn)?
STEP block: 28; CSN inh: 44*; SUMO1 PPI mod: 40*; DNMT1 block: 90*; Scp1 inh: 64*; LMPTP inh: 60*; DNMT1 inh conf: 12; Beacon interf: 4; CSN deneddyl val: 53*; MMP-2 counter: 12; Thrombin cntr: 15*

How did COc1ccc(N/C=C\C(=O)c2ccc(C)cc2)cc1OC do in these assays?
STEP block: 0; CSN inh: 31; SUMO1 PPI mod: -18; DNMT1 block: -5; Scp1 inh: -6; LMPTP inh: 1

What do the screens show for `O=c1c2c3c(sc2nc2n1CCCCC2)CCCCC3`?
STEP block: 2; CSN inh: -2; SUMO1 PPI mod: 0; DNMT1 block: -2; LMPTP inh: 0

What do the screens show for `O=C1/C(=C/c2ccco2)Oc2c1ccc(O)c2CN1CCCCC1`?
STEP block: 1; CSN inh: 42*; SUMO1 PPI mod: 0; DNMT1 block: 79*; Scp1 inh: 14; LMPTP inh: 16; DNMT1 inh conf: 15; Beacon interf: 11; MMP-2 counter: -23; Thrombin cntr: -60

What do the screens show for `COc1ccc(CCn2c(N)c(C(=O)NCc3ccco3)c3nc4ccccc4nc32)cc1OC`?
STEP block: 3; CSN inh: 38*; SUMO1 PPI mod: 44*; DNMT1 block: 54*; Scp1 inh: -5; LMPTP inh: 5; DNMT1 inh conf: 9; Beacon interf: 9; CSN deneddyl val: 96*; MMP-2 counter: 5; Thrombin cntr: -15

Results for O=C1NN(c2ccc(Cl)cc2)C(=O)/C1=C\c1ccc(-c2cccc(C(=O)O)c2)o1 ?
STEP block: 97*; CSN inh: 36*; SUMO1 PPI mod: 40*; DNMT1 block: 95*; Scp1 inh: 94*; LMPTP inh: 82*; Beacon interf DR: >99; DNMT1 inh conf: 34*; Beacon interf: 2; CSN deneddyl val: 46; MMP-2 counter: 15*; Thrombin cntr: 24*

Results for Cc1ccc(C)c(OCC(=O)NNC(=O)c2ccc(NC(=O)C3CC3)cc2)c1 ?
STEP block: -3; CSN inh: 3; SUMO1 PPI mod: 4; DNMT1 block: -1; Scp1 inh: -2; LMPTP inh: -1

What do the screens show for `O=C(COC(=O)c1nc(Cl)ccc1Cl)Nc1ccc(Cl)cc1`?
STEP block: -2; CSN inh: 4; SUMO1 PPI mod: 2; DNMT1 block: -8; Scp1 inh: -10; LMPTP inh: -1

What do the screens show for `C[C@H](NC(=O)c1ncn2c1c(=O)[nH]c1ccccc12)c1ccccc1`?
STEP block: 0; CSN inh: 5; SUMO1 PPI mod: 11; DNMT1 block: 7; LMPTP inh: 0

What do the screens show for `O=C(/C=C/c1ccc([N+](=O)[O-])cc1)/C=C/c1ccco1`?
STEP block: 6; CSN inh: 46*; SUMO1 PPI mod: 12; DNMT1 block: 91*; LMPTP inh: 20; DNMT1 inh conf: 5; Beacon interf: 3; CSN deneddyl val: 77*; MMP-2 counter: 10; Thrombin cntr: 9

What do the screens show for `Cc1ccc(C2C=CC(C#N)=CN2Cc2ccccc2)cc1` (stereo not drawn)?
STEP block: 1; CSN inh: 5; SUMO1 PPI mod: -13; DNMT1 block: -5; LMPTP inh: 2

How did Cc1cc(C)c(-n2c(SCC(=O)N3CCOCC3)n[nH]c2=O)c(C)c1 do in these assays?
STEP block: 1; CSN inh: 1; SUMO1 PPI mod: 2; DNMT1 block: 3; Scp1 inh: -4; LMPTP inh: 1

Bioassay records as filed in PubChem.
